# Screens as filed in PubChem BioAssay.
# p-CIP stab down – p/CIP protein destabilization. Q05BA5. F442A p/CIP-EGFP cells, EGFP fluorescence, 16 h. decrease of EGFP signal, % at 10 µM. 290,000 tested, 0.01% active. AID 1984;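 active = EGFP signal decrease of at least 30% at 10 µM or well 3 SD below plate mean, unless failing retest; inactive = the rest, including hits failing retest or dose response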
# proCasp7 act – activates human procaspase-7, counter-screen for procaspase-3 activators; recombinant procaspase-7, Ac-DEVD-pNA absorbance 405 nm; D23A/D198A/D206A triple mutant, cannot self-cleave; scale: DMSO 0, 5 µM enzyme 100; activation, % at 8.5 µM; 330,000 tested, 0.093% active;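 active = percent activation above the screen-wide mean plus 3 SD, cut at about 25% in these data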
# Target sequence (P55210 whole entry D23A/D198A/D206A): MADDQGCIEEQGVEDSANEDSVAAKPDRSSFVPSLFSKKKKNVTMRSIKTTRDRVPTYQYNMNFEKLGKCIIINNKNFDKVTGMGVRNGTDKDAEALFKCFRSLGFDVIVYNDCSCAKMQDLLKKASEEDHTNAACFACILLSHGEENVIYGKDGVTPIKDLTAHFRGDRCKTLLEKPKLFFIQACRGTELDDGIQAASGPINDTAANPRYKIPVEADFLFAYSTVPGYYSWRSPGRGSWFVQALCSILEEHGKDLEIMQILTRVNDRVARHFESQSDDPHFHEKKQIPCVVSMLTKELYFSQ
#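 System: Procaspase-7 triple mutant (PC-7 D3A); measure: % activation from two-timepoint absorbance difference, scaled to controls; times: 1 h compound preincubation, 2 h substrate cleavage, 25 °C; also added: Ac-DEVD-pNA substrate, 400 µM as added; measured by: Epi-absorbance of released pNA at 405 nm, two timepoints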
# proCasp3 act – activators of human procaspase-3; recombinant procaspase-3 D3A, Ac-DEVD-pNA absorbance 405 nm; activation, % at 8.5 µM; 330,000 tested, 0.11% active; AID 463141;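 active = activation above the mean of all tested compounds plus 3 SD, cut at about 21% in these data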;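 note: 0% = DMSO alone and 100% = DMSO wells spiked with extra 5 µM PC-3 D3A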
#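 Assay system: Autoprocessing-dead procaspase-3 D3A mutant enzyme; also added: Ac-DEVD-pNA; doses: one concentration, 8.5 µM nominal, 0.8% DMSO; times: 1 h compound preincubation, 2 h substrate hydrolysis at 25 °C; technique: 405 nm absorbance of p-nitroaniline, reads at 0 and 120 min; measure: % activation between DMSO and enzyme-spiked controls; repeats: single replicate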
# Rce1 inh – blocks yeast Ras-converting enzyme. 290,000 tested, 0.27% active. yeast membranes, quenched prenylated peptide cleavage fluorescence. AID 2563. calls only. Q03530;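 active = fall in fluorescence gain of 50% or more versus controls, with final raw signal at or below 3038400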;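 note: plate controls were neutral control wells for no effect and wells lacking membranes for full effect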
# Target sequence (Q03530 whole entry, looked up): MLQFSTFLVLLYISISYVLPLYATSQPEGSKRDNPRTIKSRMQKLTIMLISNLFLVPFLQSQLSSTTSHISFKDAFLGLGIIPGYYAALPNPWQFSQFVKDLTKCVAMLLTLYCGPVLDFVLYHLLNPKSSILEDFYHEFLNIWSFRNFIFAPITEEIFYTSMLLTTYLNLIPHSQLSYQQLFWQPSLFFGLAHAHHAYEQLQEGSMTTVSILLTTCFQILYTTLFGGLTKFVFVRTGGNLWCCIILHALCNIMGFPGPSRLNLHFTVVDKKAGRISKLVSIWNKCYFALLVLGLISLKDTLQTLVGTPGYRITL
# Hep lipid drop – hepatic lipid droplet formation modulation; AML12 mouse hepatocytes, oleate lipid droplets, BODIPY imaging; inhibition, % at 6.5 µM; 240,000 tested, 0.4% active;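 active = lipid droplet intensity inhibited by at least 50%, with more than 500 cells counted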
#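 Material – AML12 mouse liver cells · Also added – oleate loading, 100 µM · Compound dosing – 6.5 µM single-point dosing · Times – overnight treatment with compound plus oleate · Measured by – fluorescence imaging, 20x objective, two fields per well · Read-out – percent inhibition of filter-corrected integrated lipid droplet intensity per well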
# FXN GAA850 act – activators of GAA850 frataxin (FXN) promoter; HEK293 lucGAA850 FXN promoter luciferase reporter, 24 h; percent of 10 µM SAHA response; activation, % at 6 µM; 360,000 tested, 0.56% active; AID 540364;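 active = activation above the average of all compounds screened plus 3 SD, cutoff fixed separately per campaign, cut at about 7.5% in these data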;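 note: 0% = DMSO wells and 100% = 10 µM SAHA wells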
# Active calls of the source: *; i = inactive; ? = inconclusive; · = no result shown; + = active, no number; ! = not active in a repeat. Most compounds without a hit are left out; they make up all but 1.2% or so of the library.
SMILES,p-CIP stab down,proCasp7 act,proCasp3 act,Rce1 inh,Hep lipid drop,FXN GAA850 act
O=C(COC(=O)c1ccc(S(=O)(=O)N2CCCC2)cc1)NCc1ccccc1,12,4,-2,+,·,0
O=C(COC(=O)c1cc([N+](=O)[O-])ccc1NCCO)Nc1cccnc1Cl,·,11,-5,·,·,2
O=C(O/N=C\c1ccc(N2CCCCC2)c([N+](=O)[O-])c1)c1cccc(C(F)(F)F)c1,-19,4,1,+,-4,5
CCOc1ccc(N(CC(=O)NCCSCc2ccco2)S(=O)(=O)c2ccc(C)cc2)cc1,12,2,-2,i,-10,1
COc1ccc(CCN(C)C(=O)C(CCSC)NC(=O)c2ccco2)cc1OC (centres undefined),·,-4,4,·,·,1
O=C(NCCc1ccccc1)c1nc2c(nnn2Cc2ccccc2Cl)c(=O)[nH]1,2,6,7,i,8,1
C=C1CCN([C@@H](CC(C)C)C(=O)NCc2ccccc2)S(=O)(=O)c2ccccc21,·,5,6,i,·,1
Cc1ccc(-c2cc(-c3ccccc3)c(C#N)c(N)n2)o1,0,-19,-9,i,33,-2
CS(=O)(=O)c1ccc(C(=O)OCC(=O)N(CCc2ccccc2)Cc2ccccc2)cc1,·,12,10,+,·,1
CN1C(=O)c2ccccc2N(C)C1c1ccccc1Cl (centres undefined),-29,7,3,+,-9,-1
C[C@H](CO)N1C[C@H](C)[C@@H](CN(C)S(C)(=O)=O)Oc2ccc(NC(=O)CCN3CCOCC3)cc2C1=O,·,27*,-2,·,·,1
COc1cc(OC)cc(-c2c(-c3ccc(C(C)=O)cc3)c3cc(-c4cccc5[nH]ccc45)ccc3n2C)c1,·,5,-5,·,·,-2
NC(N)=NC(=O)c1nc(Cl)c(N)nc1N,-9,2,-3,+!,3,-2
COC(=O)c1cccc(NC(=O)CN2CCc3ccccc3C2)c1,4,1,-4,i,-8,1
CCCc1cc(=O)oc2cc(OC(C)C(=O)NCCCn3ccnc3)ccc12 (centres undefined),-8,-4,-3,i,-16,-1
COc1ccc(NC(=O)c2ccc(Cl)nc2)cc1S(=O)(=O)N1CCOCC1,·,-5,2,·,·,0
NC(CCc1ccccc1)c1csc(NC(=O)Nc2cccc(C(F)(F)F)c2)n1 (centres undefined),·,·,·,·,·,2
COc1ccc2c(c1)c1ncn(CCN3CCNCC3)c(=O)c1n2C,-2,-3,-3,?,-2,1
C=CCOc1ccc(-c2n[nH]c(=S)o2)cc1,-8,-9,-16,+,-10,3
O=C(NNC(=O)c1ccc(O)c(Cl)c1)c1cccc(S(=O)(=O)N2CCOCC2)c1,·,2,10,+,·,1
CCN1/C(=C/C=C/c2oc3ccc(-c4ccccc4)cc3[n+]2CC)Oc2ccc(-c3ccccc3)cc21,i,-4,1,i,120*,-10
Nc1ccccc1Oc1ccc2ccccc2c1,-13,9,7,+,13,1
C=CCn1c(SCc2ccc(C#N)cc2)nnc1-c1ccc(C)cc1,4,0,-3,+,·,1
CCC(=O)N1CCC1(C)C(=O)Nc1ccccc1 (centres undefined),·,·,·,·,·,1
COc1cccc(-c2ccc(-c3noc(-c4ccccc4F)n3)c(OC)n2)c1,0,5,3,+,-2,-2
SMILES,p-CIP stab down,proCasp7 act,proCasp3 act,Rce1 inh,Hep lipid drop,FXN GAA850 act
Cc1ccc(C(=O)NNC(=O)C(NC(=O)c2cccc(C)c2)C(C)C)cc1 (centres undefined),·,-3,7,·,·,-1
CC1CCN(Cc2c(C(=O)N/N=C/c3cccc(C(F)(F)F)c3)nnn2-c2nonc2N)CC1,3,-7,2,+,-40,-2
Clc1ccc(-c2nc3ncccn3c2Cl)cc1,-10,9,5,i,-10,13*
CN(C)c1ccc(CC(=O)N2CCCCC2c2cc(C(=O)Nc3ccccc3)no2)cc1 (centres undefined),·,·,·,·,·,1
O=C(CCCn1c(=O)[nH]c2ccc(Br)cc2c1=O)NCc1ccc(Cl)cc1,-11,-3,-4,+,-5,0
COc1cccc(CNC(=O)CN2C(=O)CSc3ccc(S(=O)(=O)N4CCCCC4)cc32)c1,11,-7,4,i,-28,1
N#C/C(=C\c1cccnc1)c1nc2ccccc2[nH]1,-8,-10,-10,i,-38,-1
CCCCN(C(=O)NC(=O)Nc1nc2ccc(OC)cc2s1)S(C)(=O)=O,-10,3,-8,i,28,9.5*
C/C(CC(=O)NCc1ccco1)=N\NC(=O)c1ccc(Cl)cc1Cl,1,-2,0,i,-10,1
Oc1c(CN2CCN(c3ccccn3)CC2)cc(Cl)c2cccnc12,7,-10,-9,i,-15,10*
COc1ccc2c(c1OC)C(=O)OC2CC(=O)c1ccc(O)cc1 (centres undefined),-12,18,18,i,·,-2
Cc1cc(C(=O)N/N=C/c2c3ccccc3cc3ccccc23)n[nH]1,-11,-17,-12,+,-14,-2
COC(=O)CC1OCC=C2CN3CCC45C6=CC(=O)C(=O)C([N+](=O)[O-])=C6NC4C1C2CC35 (centres undefined),·,·,·,·,·,-1
CC(C)(C)OC(=O)N1CCC(c2cc(=O)n3[nH]cc(C(=O)Nc4ccc(F)c(Cl)c4)c3n2)CC1,3,9,0,+,2,1
COc1ccc(OC)c2sc(N(CCCN(C)C)C(=O)CCS(=O)(=O)c3ccccc3)nc12,·,-15,-4,i,·,31*
CCCCNC(=O)c1cc2c(=O)n3cccc(C)c3nc2n(Cc2ccccc2)c1=N,-8,-7,-7,+,·,1
Cc1c(Cl)cccc1NS(=O)(=O)c1c(C(=O)N2CCOCC2)c(C)n(C)c1C,8,5,-2,i,19,6
NC(=O)c1sc2nc(N3CCCCC3)c3c(c2c1N)CCCC3,5,-10,0,+,·,1
CCOC(=O)N1CCC(NC(=O)CSCc2cnn(-c3ccccc3)c2-n2cccc2)CC1,-20,8,2,i,·,8.3*
Cc1cc(C(=O)C(C)OC(=O)c2ccc(NC(=O)CC#N)cc2)c(C)n1-c1ccccc1 (centres undefined),·,-2,7,i,·,-4
